Laboratory results taken from ChEMBL document CHEMBL1143542, “Structure-activity relationships of bivalent aminoglycosides and evaluation of their microbiological activities” (2005).
In brackets after ≈: the same amount, converted by molar mass.

Assays:
Pseudomonas aeruginosa [1] = experiment: Susceptibility testing against Pseudomonas aeruginosa PAE_NUH01; R=Resistant; assay type: functional, organism-based
Outline: (§1)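 Disk diffusion susceptibility profiling of P. aeruginosa reference and clinical isolates against empirically used antipseudomonal antibiotics. Each isolate was categorised as susceptible, intermediate or resistant.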

Pseudomonas aeruginosa [2] = experiment: Susceptibility testing against Pseudomonas aeruginosa PAE_NUH02; R=Resistant; assay type: functional, organism-based; outline: as §1
Pseudomonas aeruginosa [3] = experiment: Susceptibility testing against Pseudomonas aeruginosa PAE_NUH03; R=Resistant; assay type: functional, organism-based; outline: as §1
Pseudomonas aeruginosa [4] = experiment: Susceptibility testing against Pseudomonas aeruginosa PAE_NUH04; R=Resistant; assay type: functional, organism-based; outline: as §1
Pseudomonas aeruginosa [5] = experiment: Susceptibility testing against Pseudomonas aeruginosa PAE_NUH05; R=Resistant; assay type: functional, organism-based; outline: as §1
Pseudomonas aeruginosa [6] = experiment: Susceptibility testing against Pseudomonas aeruginosa PAE_NUH06; R=Resistant; assay type: functional, organism-based; outline: as §1
Pseudomonas aeruginosa [7] = experiment: Susceptibility testing against Pseudomonas aeruginosa PAE_NUH22; S=Susceptible; assay type: functional, organism-based
Outline: (§2)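 Disk diffusion susceptibility profiling against a panel of empirically used antipseudomonal antibiotics. Each strain was categorised as susceptible (S) or intermediate (I).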

Pseudomonas aeruginosa [8] = experiment: Susceptibility testing against Pseudomonas aeruginosa PAE_NUH23; S=Susceptible; assay type: functional, organism-based; outline: as §2
Pseudomonas aeruginosa [9] = experiment: Susceptibility testing against Pseudomonas aeruginosa PAE_NUH24; S=Susceptible; assay type: functional, organism-based; outline: as §2
Pseudomonas aeruginosa [10] = experiment: Susceptibility testing against Pseudomonas aeruginosa PAE_NUH25; S=Susceptible; assay type: functional, organism-based; outline: as §2
Pseudomonas aeruginosa [11] = experiment: Susceptibility testing against Pseudomonas aeruginosa PAE_NUH07; I=Intermediate; assay type: functional, organism-based; outline: as §1
Pseudomonas aeruginosa [12] = experiment: Susceptibility testing against Pseudomonas aeruginosa ATCC 27853; S=Susceptible; assay type: functional, organism-based; outline: as §2
Pseudomonas aeruginosa [13] = experiment: Susceptibility testing against Pseudomonas aeruginosa PAE_NUH17; S=Susceptible; assay type: functional, organism-based; outline: as §2
Pseudomonas aeruginosa [14] = experiment: Susceptibility testing against Pseudomonas aeruginosa PAE_NUH18; S=Susceptible; assay type: functional, organism-based; outline: as §2
Pseudomonas aeruginosa [15] = experiment: Susceptibility testing against Pseudomonas aeruginosa PAE_NUH19; S=Susceptible; assay type: functional, organism-based; outline: as §2
Pseudomonas aeruginosa [16] = experiment: Susceptibility testing against Pseudomonas aeruginosa PAE_NUH20; S=Susceptible; assay type: functional, organism-based; outline: as §2
Pseudomonas aeruginosa [17] = experiment: Susceptibility testing against Pseudomonas aeruginosa PAE_NUH21; S=Susceptible; assay type: functional, organism-based; outline: as §2
Staphylococcus aureus [18] = experiment: In vitro minimum inhibitory concentration against Staphylococcus aureus MRSA 3359; assay type: functional
Outline: (§3)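 Broth microdilution following CLSI M100-S12. Stocks were 10 mg/mL in water, diluted in Mueller–Hinton broth to a top level of 128, then serially 2-fold in plates. Bacteria in cation-adjusted Mueller–Hinton broth were mixed 1:1 with drug and incubated 16–20 h at 35 °C. MIC was the lowest concentration with no visible growth. Run in duplicate with no-antibiotic and no-inoculum (sterility) controls.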

Pseudomonas aeruginosa [19] = experiment: In vitro minimum inhibitory concentration against Pseudomonas aeruginosa ATCC 27853; assay type: functional; outline: as §3
Staphylococcus aureus [20] = experiment: In vitro minimum inhibitory concentration against Staphylococcus aureus ATCC 29213; assay type: functional; outline: as §3
Pseudomonas aeruginosa [21] = experiment: Minimum inhibitory concentration against Pseudomonas aeruginosa PAE_NUH01; assay type: functional; outline: as §3
Pseudomonas aeruginosa [22] = experiment: Minimum inhibitory concentration against Pseudomonas aeruginosa PAE_NUH02; assay type: functional; outline: as §3
Pseudomonas aeruginosa [23] = experiment: Minimum inhibitory concentration against Pseudomonas aeruginosa PAE_NUH03; assay type: functional; outline: as §3
Pseudomonas aeruginosa [24] = experiment: Minimum inhibitory concentration against Pseudomonas aeruginosa PAE_NUH04; assay type: functional; outline: as §3
Pseudomonas aeruginosa [25] = experiment: Minimum inhibitory concentration against Pseudomonas aeruginosa PAE_NUH05; assay type: functional; outline: as §3
Pseudomonas aeruginosa [26] = experiment: Minimum inhibitory concentration against Pseudomonas aeruginosa PAE_NUH06; assay type: functional; outline: as §3
Pseudomonas aeruginosa [27] = experiment: Minimum inhibitory concentration against Pseudomonas aeruginosa PAE_NUH07; assay type: functional; outline: as §3
Pseudomonas aeruginosa [28] = experiment: Minimum inhibitory concentration against Pseudomonas aeruginosa PAE_NUH17; assay type: functional; outline: as §3
Pseudomonas aeruginosa [29] = experiment: Minimum inhibitory concentration against Pseudomonas aeruginosa PAE_NUH18; assay type: functional; outline: as §3
Pseudomonas aeruginosa [30] = experiment: Minimum inhibitory concentration against Pseudomonas aeruginosa PAE_NUH19; assay type: functional; outline: as §3
Pseudomonas aeruginosa [31] = experiment: Minimum inhibitory concentration against Pseudomonas aeruginosa PAE_NUH21; assay type: functional; outline: as §3
Pseudomonas aeruginosa [32] = experiment: Minimum inhibitory concentration against Pseudomonas aeruginosa PAE_NUH22; assay type: functional; outline: as §3
Enterococcus faecalis = experiment: In vitro minimum inhibitory concentration against Enterococcus faecalis 29212; assay type: functional; outline: as §3
Escherichia coli = experiment: In vitro minimum inhibitory concentration against Escherichia coli ATCC 25922; assay type: functional; outline: as §3
Pseudomonas aeruginosa [33] = experiment: Minimum inhibitory concentration against Pseudomonas aeruginosa PAE_NUH23; assay type: functional; outline: as §3
Pseudomonas aeruginosa [34] = experiment: Minimum inhibitory concentration against Pseudomonas aeruginosa PAE_NUH24; assay type: functional; outline: as §3
Pseudomonas aeruginosa [35] = experiment: Minimum inhibitory concentration against Pseudomonas aeruginosa PAE_NUH25; assay type: functional; outline: as §3
Pseudomonas aeruginosa [36] = experiment: Minimum inhibitory concentration against Pseudomonas aeruginosa ATCC 27853; assay type: functional; outline: as §3
Pseudomonas aeruginosa [37] = experiment: In vitro minimum inhibitory concentration against Pseudomonas aeruginosa PAO-1 Minimum inhibitory concentration against Pseudomonas aeruginosa PAO-1; assay type: functional; outline: as §3
Pseudomonas aeruginosa [38] = experiment: Minimum inhibitory concentration against Pseudomonas aeruginosa PAE_NUH20; assay type: functional; outline: as §3
Pseudomonas aeruginosa [39] = experiment: Susceptibility testing against Pseudomonas aeruginosa PAE_NUH07; R=Resistant; assay type: functional, organism-based; outline: as §1
Pseudomonas aeruginosa [40] = experiment: Susceptibility testing against Pseudomonas aeruginosa PAE_NUH18; I=Intermediate; assay type: functional, organism-based; outline: as §1
Pseudomonas aeruginosa [41] = experiment: Susceptibility testing against Pseudomonas aeruginosa PAE_NUH23; I=Intermediate; assay type: functional, organism-based; outline: as §1
Pseudomonas aeruginosa [42] = experiment: Susceptibility testing against Pseudomonas aeruginosa PAE_NUH24; I=Intermediate; assay type: functional, organism-based; outline: as §1

CC(C)(O/N=C(\C(=O)N[C@@H]1C(=O)N2C(C(=O)[O-])=C(C[n+]3ccccc3)CS[C@H]12)c1csc(N)n1)C(=O)O
Activity (Pseudomonas aeruginosa [1]): Resistant
Activity (Pseudomonas aeruginosa [2]): Resistant
Activity (Pseudomonas aeruginosa [3]): Resistant
Activity (Pseudomonas aeruginosa [4]): Resistant
Activity (Pseudomonas aeruginosa [5]): Resistant
Activity (Pseudomonas aeruginosa [6]): Resistant
Activity (Pseudomonas aeruginosa [7]): Susceptible
Activity (Pseudomonas aeruginosa [8]): Susceptible
Activity (Pseudomonas aeruginosa [9]): Susceptible
Activity (Pseudomonas aeruginosa [10]): Susceptible
Activity (Pseudomonas aeruginosa [11]): I
Activity (Pseudomonas aeruginosa [12]): Susceptible
Activity (Pseudomonas aeruginosa [13]): Susceptible
Activity (Pseudomonas aeruginosa [14]): Susceptible
Activity (Pseudomonas aeruginosa [15]): Susceptible
Activity (Pseudomonas aeruginosa [16]): Susceptible
Activity (Pseudomonas aeruginosa [17]): Susceptible

NC[C@H]1O[C@H](O[C@H]2[C@H](OC[C@H](O)CNCCCCNC[C@@H](O)CO[C@@H]3[C@@H](O)[C@H](N)C[C@H](N)[C@H]3O[C@H]3O[C@H](CN)[C@@H](O)[C@H](O)[C@H]3N)[C@@H](O)[C@H](N)C[C@@H]2N)[C@H](N)[C@@H](O)[C@@H]1O
MIC (Staphylococcus aureus [18]): 16 µg/mL (≈ 18.9 µM)
MIC (Pseudomonas aeruginosa [19]): 4 µg/mL (≈ 4.73 µM)
MIC (Staphylococcus aureus [20]): 1 µg/mL (≈ 1.18 µM)
MIC (Pseudomonas aeruginosa [21]): 6.3 µg/mL (≈ 7.46 µM)
MIC (Pseudomonas aeruginosa [22]): 6.3 µg/mL (≈ 7.46 µM)
MIC (Pseudomonas aeruginosa [23]): 6.3 µg/mL (≈ 7.46 µM)
MIC (Pseudomonas aeruginosa [24]): 3.1 µg/mL (≈ 3.67 µM)
MIC (Pseudomonas aeruginosa [25]): 3.1 µg/mL (≈ 3.67 µM)
MIC (Pseudomonas aeruginosa [26]): 6.3 µg/mL (≈ 7.46 µM)
MIC (Pseudomonas aeruginosa [27]): 3.1 µg/mL (≈ 3.67 µM)
MIC (Pseudomonas aeruginosa [28]): 32 µg/mL (≈ 37.9 µM)
MIC (Pseudomonas aeruginosa [29]): 8 µg/mL (≈ 9.47 µM)
MIC (Pseudomonas aeruginosa [30]): 8 µg/mL (≈ 9.47 µM)
MIC (Pseudomonas aeruginosa [31]): 16 µg/mL (≈ 18.9 µM)
MIC (Pseudomonas aeruginosa [32]): 16 µg/mL (≈ 18.9 µM)
MIC (Enterococcus faecalis): > 50 µg/mL
MIC (Escherichia coli): 4 µg/mL (≈ 4.73 µM)
MIC (Pseudomonas aeruginosa [33]): 16 µg/mL (≈ 18.9 µM)
MIC (Pseudomonas aeruginosa [34]): 16 µg/mL (≈ 18.9 µM)
MIC (Pseudomonas aeruginosa [35]): 8 µg/mL (≈ 9.47 µM)
MIC (Pseudomonas aeruginosa [36]): 1 µg/mL (≈ 1.18 µM)
MIC (Pseudomonas aeruginosa [37]): 2 µg/mL (≈ 2.37 µM)
MIC (Pseudomonas aeruginosa [38]): 16 µg/mL (≈ 18.9 µM)

GENTAMICIN
Activity (Pseudomonas aeruginosa [1]): Resistant
Activity (Pseudomonas aeruginosa [2]): Resistant
Activity (Pseudomonas aeruginosa [3]): Resistant
Activity (Pseudomonas aeruginosa [4]): Resistant
Activity (Pseudomonas aeruginosa [5]): Resistant
Activity (Pseudomonas aeruginosa [6]): Resistant
Activity (Pseudomonas aeruginosa [39]): Resistant
Activity (Pseudomonas aeruginosa [7]): Susceptible
Activity (Pseudomonas aeruginosa [10]): Susceptible
Activity (Pseudomonas aeruginosa [40]): I
Activity (Pseudomonas aeruginosa [41]): I
Activity (Pseudomonas aeruginosa [42]): I
Activity (Pseudomonas aeruginosa [12]): Susceptible
Activity (Pseudomonas aeruginosa [13]): Susceptible
Activity (Pseudomonas aeruginosa [15]): Susceptible
Activity (Pseudomonas aeruginosa [16]): Susceptible
Activity (Pseudomonas aeruginosa [17]): Susceptible
